Hits are enriched below; roughly 3.1% of the tested compounds scored in any of these assays.
KCNK9 inh – human KCNK9 channel inhibition; HEK293 KCNK9, FluxOR thallium flux fluorescence; stronger effect = lower value; AID 488922; Q9NPC2; 1.2% of 310,000 active; B-score at 10 µM;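 active means ratio B-score over 3 SD below the library mean, with starting fluorescence within 5 SD of its mean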;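 further: negative B-score means less thallium flux so channel inhibition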
KCNK3 block – human KCNK3 channel inhibition, primary screen; 0.84% of 340,000 active; AID 602410; B-score at 10 µM; CHO-KCNK3 thallium flux, FluxOR fluorescence; stronger effect = lower value;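 active means B-score under library mean minus 4 SD, starting fluorescence ratio at most library mean plus 5 SD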;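 further: more negative B-score means stronger inhibition of thallium flux through KCNK3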
Target sequence (O14649 whole entry, looked up): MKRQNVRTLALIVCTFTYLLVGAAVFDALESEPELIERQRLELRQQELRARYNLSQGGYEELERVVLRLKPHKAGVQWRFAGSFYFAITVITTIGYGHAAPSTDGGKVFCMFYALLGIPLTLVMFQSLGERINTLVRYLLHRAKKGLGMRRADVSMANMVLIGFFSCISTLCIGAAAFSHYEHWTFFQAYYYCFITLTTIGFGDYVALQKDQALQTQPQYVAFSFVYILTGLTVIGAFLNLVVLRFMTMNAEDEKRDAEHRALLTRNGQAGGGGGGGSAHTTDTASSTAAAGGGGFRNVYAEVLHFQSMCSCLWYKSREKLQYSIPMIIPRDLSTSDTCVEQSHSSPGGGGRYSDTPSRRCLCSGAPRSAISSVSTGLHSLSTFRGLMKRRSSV
KCNQ1 pot – potentiates or activates the human KCNQ1 potassium channel; 0.35% of 310,000 active; P51787; B-score at 10 µM; CHO-K1 KCNQ1, thallium flux FluxOR fluorescence; stronger effect = higher value;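 active means fluorescence ratio B-score, a plate-corrected score, at least three library SD, with initial intensity B-score within 5 SD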
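System: CHO-K1 cells stably expressing KCNQ1 / Medium: assay buffer for compound exposure, DMSO matched across wells / Reagent: thallium- and potassium-containing depolarizing buffer / Compound: one concentration, matched DMSO / Incubation: 20 min compound pretreatment at room temperature / Measured by: kinetic FluxOR fluorescence, 10 s baseline plus 110 s post-stimulus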
KCNQ1 block – inhibitors of human KCNQ1 potassium channel; 1.3% of 310,000 active; B-score at 10 µM; AID 2642; CHO-K1 KCNQ1, FluxOR thallium flux fluorescence; stronger effect = higher value;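 active means compounds whose thallium flux B-score, printed positive for inhibition, exceeds three library SD while starting fluorescence stays within three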;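 further: channel opened by potassium depolarization with thallium stimulus after 20 min compound exposure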
hERG rescue – shields human hERG channel from block by proarrhythmic agents | CHO-hERG, FluxOR thallium flux, dofetilide IC70 present | activation (rescue from dofetilide block), less the hit threshold, % at 10 µM | 0.51% of 310,000 active;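 active means activation above the mean of controls blocked by dofetilide plus 5 SD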;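 further: thallium influx through hERG after potassium depolarization seen as dye fluorescence rise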
* marks the source's active call; other numbers are inactive results; i = inactive; x = no result given.

SMILES | KCNK9 inh | KCNK3 block | KCNQ1 pot | KCNQ1 block | hERG rescue
CCOc1cc(CNCc2ccccc2)ccc1OCc1ccc(Cl)cc1 | i | i | i | 7* | -20.7
CCC(C)n1c(=O)c(C(=O)Nc2ccccc2S(N)(=O)=O)c(O)c2ccccc21 (stereo unspecified) | i | i | i | i | -7.9
CC1=C(C(=O)NC(C)CCc2ccccc2)C2(CCC(C)CC2)OC1=O (stereo unspecified) | i | i | i | i | -2.9
COc1ccc(CN(C)C(=O)c2cc(-c3ccccc3)nc3ccc(C)cc23)c(OC)c1OC | i | i | i | 6* | -34.0
Cc1ccnc(NC(=O)Nc2ccc3c(c2)OCO3)c1 | i | i | i | i | -8.7
CC12c3ccccc3C(c3ccccc31)C1C(=O)N(c3cccnc3)C(=O)C12 (stereo unspecified) | -7.56* | i | i | i | -7.9
COc1ccc(N2CC(NS(=O)(=O)c3ccc(F)cc3)CC2=O)cc1 (stereo unspecified) | i | i | i | i | -13.4
O=C(Nc1ccccc1N1CCN(C(=O)c2ccc(Cl)cc2)CC1)c1ccc([N+](=O)[O-])o1 | i | -11* | i | i | -14.7
COc1ccc(C(=O)c2sc(Nc3ccccc3)c(C(=O)Nc3ccc(OC)c(OC)c3)c2N)cc1 | i | i | i | 7* | -16.1
CC(=O)Nc1ccc(S(=O)(=O)N2CCN(c3cc(C)nc4ccccc34)CC2)cc1 | i | i | i | i | -6.3
Cc1cc(C(=O)OC(C(=O)Nc2cccc(C(F)(F)F)c2)c2ccccc2)c(C)o1 (stereo unspecified) | i | i | i | 9* | -5.1
Cc1ccnc(N2C(=O)c3cccc4c([N+](=O)[O-])ccc(c34)C2=O)c1 | i | i | i | 7* | -12.9
CCOC(=O)N/N=C/c1c(C)nn(-c2ccccc2Cl)c1Cl | -8.08* | i | i | i | 1.5
COc1ccccc1N1N=C(c2ccc([N+](=O)[O-])cc2)CC1c1ccccc1 (stereo unspecified) | i | i | i | 12* | -14.2
Cc1cc(Nc2ccccc2)n(C(=O)c2ccc(Cl)cc2)n1 | -6.64* | i | i | i | -7.4
O=C(O)c1cc(NN=Nc2cccc([N+](=O)[O-])c2)cc([N+](=O)[O-])c1 | i | i | i | i | -7.6
C/C=C/c1ccc(OCC(=O)N(C)CC(=O)Nc2ccc(F)cc2)c(OC)c1 | i | i | i | i | -10.4
CCCCCn1c(SCc2ccncc2)nc2cc(C(=O)NCc3ccco3)ccc2c1=O | i | i | i | 10* | -9.5
COc1ccc(-c2csc(NC(=S)NC(=O)c3cccs3)n2)cc1Br | i | i | 9* | i | 8.6*
COc1nsnc1NS(=O)(=O)c1ccc(NC(=S)NC(=O)c2cccnc2)cc1 | i | i | i | i | -12.2
Cc1noc(C)c1COc1cccc(C(=O)N(C)Cc2cccs2)c1 | x | i | x | x | x
COc1ccc(OCC(=O)NC(=S)Nc2ccc(N3CCOCC3)c(Cl)c2)cc1 | i | i | 13* | i | -8.6
COc1ccc2[nH]c(=O)c(CN(CCc3ccccc3)C(C)=O)cc2c1 | i | i | i | i | -8.0
COc1cc(C2C(C#N)=C(N)N(Nc3ccccc3)C3=C2C(=O)CC(C)(C)C3)ccc1OCc1ccccc1 (stereo unspecified) | -7.29* | i | i | i | -10.1
O=C(NCCCN1CCOCC1)NC12CC3CC(CC(C3)C1)C2 | i | i | i | 6* | -6.6
SMILES | KCNK9 inh | KCNK3 block | KCNQ1 pot | KCNQ1 block | hERG rescue
C/C(=N/NC(=S)Nc1cccc(C)c1)c1cccc([N+](=O)[O-])c1 | i | i | 10* | i | 0.1
Cc1ccc(CN2CCN(/N=C/c3cc(Br)ccc3F)CC2)cc1 | i | i | i | i | -2.3
O=C1C2C3C=CC(C3)C2C(=O)N1c1ccc(Cc2ccncc2)cc1 (stereo unspecified) | i | i | i | i | -4.1
COc1ccc(-c2c(C)nn3c(N4CCCCCC4)cc(C)nc23)cc1OC | i | i | i | i | -15.9
FC(F)(F)c1cnc2c(c1)[nH]c(=S)n2-c1ccc(Cl)cc1 | i | i | i | i | 5.5*
CC(=O)Nc1ccc(S(=O)(=O)Nc2cccc(-c3cn4cccnc4n3)c2)cc1 | i | i | i | i | -8.7
O=C(c1ccc(-n2ccnc2)cc1)N1CCCC(CO)(Cc2cccc(Cl)c2)C1 (stereo unspecified) | i | i | i | i | -2.8
CCN(Cc1ccc(OC)c(F)c1)C(=O)/C=C/c1ccc(S(=O)(=O)N2CCOCC2)cc1 | x | i | x | x | x
CCc1ccccc1NC(=O)c1cc(S(=O)(=O)N(C)C)ccc1N1CCCC1 | i | i | i | i | -11.8
CCN1C[C@@H]2[C@@H]3C(=O)N(Cc4ccccc4)C(=O)[C@@H]3[C@](C)(C1=O)N2C(=O)c1ccc(C(F)(F)F)cc1 | x | i | x | x | x
CNC(=O)/C(C#N)=C/c1c(N2CCN(c3ccccc3)CC2)nc2c(C)cccn2c1=O | i | i | i | i | -8.1
O=C(O)CSc1nc2ccccc2[nH]1 | i | i | i | i | 8.4*
CC(=O)Nc1ccc(S(=O)(=O)N2CCN(c3nc(NC4CCCC4)c4ccccc4n3)CC2)cc1 | i | i | i | 6* | -16.4
Nc1ncncc1-c1ccccc1Cl | x | i | x | x | x
COc1cccc(CC(=O)OCC(=O)NC2CCCC2)c1 | x | i | x | x | x
Oc1ccc(Cl)cc1C1=NNC(c2cccs2)C1 (stereo unspecified) | i | i | 20* | i | 6.2*
O=C(C1CC1)N1CCc2sccc2C1c1ccc(Cl)cc1 (stereo unspecified) | i | i | i | 6* | -2.6
O=C1COc2ccc(C(=O)COC(=O)COc3ccccc3[N+](=O)[O-])cc2N1 | i | i | i | i | -7.0
COc1ccc(-c2sc(Nc3ccccc3)n[n+]2-c2ccc(F)cc2)c(OC)c1OC | i | i | i | 7* | -18.4
Cc1ccc(C(=O)CSc2cnc3ccccc3n2)cc1C | i | i | i | i | -7.6
CCc1ccc2nc(NC(=O)C3CCN(c4ncnc5sc(C)c(C)c45)CC3)sc2c1 | x | i | x | x | x
Cc1cc(N/N=C\c2ccccc2)nc(-c2ccccc2O)n1 | i | i | i | i | -5.9
COc1ccc([N+](=O)[O-])cc1NC(=O)c1ccc(C)o1 | i | i | i | i | -4.3
O=C(CSc1cn[nH]n1)Nc1cccc(C(F)(F)F)c1 | -7.53* | i | i | i | -9.8
COC(=O)C1C(c2ccc(OC)cc2)Nc2nnc(C(F)(F)F)n2C1(C)O (stereo unspecified) | i | i | i | i | -8.7
O=[N+]([O-])c1ccc(NC(=S)NCCc2ccc(Cl)cc2)cc1 | i | i | i | 8* | -14.1
CC(C)Cn1c(CCNC(=O)c2ccco2)nc2ccccc21 | i | i | i | i | -10.7
Cc1ccc(NC(=O)c2cccs2)cc1S(=O)(=O)Nc1cccc(Cl)c1 | -7.79* | i | i | i | -9.4
CSc1nc2ccccc2n1CC(=O)Nc1cc(C(F)(F)F)ccc1N1CCOCC1 | -7.77* | i | i | i | -9.3
CCOC(=O)C1CCN(C(=O)COc2ccc(S(=O)(=O)N3CCOCC3)cc2C)CC1 | i | i | i | i | -2.4

From PubChem
